Measurements taken from ChEMBL document CHEMBL3739273, “Synthesis, biological activity evaluation and molecular docking studies of novel coumarin substituted thiazolyl-3-aryl-pyrazole-4-carbaldehydes” (Bioorg Med Chem Lett, 2015).
In brackets after ≈: the same amount, converted by molar mass. Activity calls are given as the source filed them. The calls are words filed in the database; no cut-off is given here.

Columns and labels:
HeLa [1] = experiment: Anticancer activity against human HeLa cells assessed as cell viability after 48 hrs by MTT assay; assay type: functional, cell-based
Method in brief: (§1)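 MTT cytotoxicity assay in human DU-145 prostate, MCF-7 breast and HeLa cervical cancer cell lines. Doxorubicin was the reference drug.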

Proteus vulgaris [2] = experiment: Antibacterial activity against Proteus vulgaris ATCC 13315 after 24 hrs by microtiter plate method; assay type: functional; details: ATCC 13315, 24 h
Method in brief: (§2)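 Test concentrations reported in µg/mL. Gentamycin sulfate and ampicillin were the reference drugs.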

Bacillus spizizenii [3] = experiment: Antibacterial activity against Bacillus subtilis ATCC 6633 assessed as growth inhibition at 100 ug/ml after 24 hrs by agar well diffusion method; assay type: functional, organism-based
Method in brief: (§3)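 Agar well diffusion. Compounds were tested at 10, 20, 100, 200 and 300 µg/mL, and the zone of inhibition was measured in mm. Gentamycin sulfate was the reference drug.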

Bacillus cereus [4] = experiment: Bactericidal activity against Bacillus cereus ATCC 14579 after 24 hrs; assay type: functional; details: ATCC 14579, 24 h, read-out: MBC99.9
Method in brief: (§4)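 MBC determined by a standard MBC protocol alongside the MIC, with values in µg/mL. Gentamycin sulfate and ampicillin were the references.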

Proteus vulgaris [5] = experiment: Antibacterial activity against Proteus vulgaris ATCC 13315 assessed as growth inhibition at 100 ug/ml after 24 hrs by agar well diffusion method; assay type: functional; details: ATCC 13315, 24 h, read-out: IZ; method in brief: as §3
HeLa [6] = experiment: Anticancer activity against human HeLa cells assessed as cell viability at 10 uM after 48 hrs by MTT assay; assay type: functional, cell-based
Klebsiella pneumoniae [7] = experiment: Antibacterial activity against Klebsiella pneumoniae ATCC 43816 after 24 hrs by microtiter plate method; assay type: functional; details: ATCC 43816, 24 h; method in brief: as §2
Bacillus cereus [8] = experiment: Antibacterial activity against Bacillus cereus ATCC 14579 assessed as growth inhibition at 100 ug/ml after 24 hrs by agar well diffusion method; assay type: functional; method in brief: as §3
Bacillus spizizenii [9] = experiment: Antibacterial activity against Bacillus subtilis ATCC 6633 after 24 hrs by microtiter plate method; assay type: functional; details: ATCC 6633, 24 h; method in brief: as §2
Cytochrome P450 2A6 = biological target: T1, Cytochrome P450 2A6 (Homo sapiens, UniProt P11509); experiment: Inhibition of human microsomal CYP2A6; assay type: ADME
T1 sequence (P11509 whole entry): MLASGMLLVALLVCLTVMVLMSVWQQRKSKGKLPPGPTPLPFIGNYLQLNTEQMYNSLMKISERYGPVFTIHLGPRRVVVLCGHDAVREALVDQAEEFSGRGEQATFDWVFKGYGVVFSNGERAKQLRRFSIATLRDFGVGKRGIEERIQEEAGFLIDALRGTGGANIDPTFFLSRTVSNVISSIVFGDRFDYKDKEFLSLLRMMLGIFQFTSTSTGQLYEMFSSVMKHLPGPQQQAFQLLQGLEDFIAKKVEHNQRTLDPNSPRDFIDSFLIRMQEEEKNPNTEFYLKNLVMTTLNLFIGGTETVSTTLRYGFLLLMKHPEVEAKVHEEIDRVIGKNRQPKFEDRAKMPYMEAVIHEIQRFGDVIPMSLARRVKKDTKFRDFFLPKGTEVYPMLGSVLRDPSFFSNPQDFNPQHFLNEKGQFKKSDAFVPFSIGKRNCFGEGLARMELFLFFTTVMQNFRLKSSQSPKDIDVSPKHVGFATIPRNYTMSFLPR

Escherichia coli [10] = experiment: Antibacterial activity against Escherichia coli ATCC 8739 after 24 hrs by microtiter plate method; assay type: functional; details: ATCC 8739, 24 h; method in brief: as §2
Klebsiella pneumoniae [11] = experiment: Bactericidal activity against Klebsiella pneumoniae ATCC 43816 after 24 hrs; assay type: functional; details: ATCC 43816, 24 h, read-out: MBC99.9; method in brief: as §4
Bacillus cereus [12] = experiment: Antibacterial activity against Bacillus cereus ATCC 14579 after 24 hrs by microtiter plate method; assay type: functional; details: ATCC 14579, 24 h; method in brief: as §2
HeLa [13] = experiment: Induction of apoptosis in human HeLa cell assessed as nuclear condensation after 24 hrs by Hoechst 33258 staining based fluorescence microscopic analysis; assay type: functional
Method in brief: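 HeLa cells treated at 10 µM for 24 h, washed with PBS, then stained with Hoechst 33258 ([…]) for 20 min. Chromatin condensation imaged by fluorescence microscopy with a DAPI filter.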

Bacillus spizizenii [14] = experiment: Bactericidal activity against Bacillus subtilis ATCC 6633 after 24 hrs; assay type: functional; details: ATCC 6633, 24 h, read-out: MBC99.9; method in brief: as §4
Escherichia coli [15] = experiment: Bactericidal activity against Escherichia coli ATCC 8739 after 24 hrs; assay type: functional; details: ATCC 8739, 24 h, read-out: MBC99.9; method in brief: as §4
[16] = Anticancer activity against human DU145 cells assessed as cell viability after 48 hrs by MTT assay; assay type: functional, cell-based; details: DU-145, 48 h; method in brief: as §1
MCF7 = experiment: Anticancer activity against human MCF7 cells assessed as cell viability after 48 hrs by MTT assay; assay type: functional, cell-based; details: MCF7, 48 h; method in brief: as §1
Klebsiella pneumoniae [17] = experiment: Antibacterial activity against Klebsiella pneumoniae ATCC 43816 assessed as growth inhibition at 100 ug/ml after 24 hrs by agar well diffusion method; assay type: functional; details: ATCC 43816, 24 h, read-out: IZ; method in brief: as §3
Escherichia coli [18] = experiment: Antibacterial activity against Escherichia coli ATCC 8739 assessed as growth inhibition at 100 ug/ml after 24 hrs by agar well diffusion method; assay type: functional; details: ATCC 8739, 24 h, read-out: IZ; method in brief: as §3
Staphylococcus aureus [19] = experiment: Antibacterial activity against methicillin-resistant Staphylococcus aureus NCTC 13616 after 24 hrs by microtiter plate method; assay type: functional; details: NCTC 13616, 24 h
Staphylococcus aureus [20] = experiment: Antibacterial activity against methicillin-resistant Staphylococcus aureus NCTC 13616 assessed as growth inhibition at 100 ug/ml after 24 hrs by agar well diffusion method; assay type: functional, organism-based
Method in brief: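 Agar well diffusion assay with compounds applied to wells at several concentrations, including the 100 level reported here. The zone of inhibition was measured in mm. Gentamycin sulfate was the standard drug.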

Proteus vulgaris [21] = experiment: Bactericidal activity against Proteus vulgaris ATCC 13315 after 24 hrs; assay type: functional; details: ATCC 13315, 24 h, read-out: MBC99.9; method in brief: as §4
[22] = n-Octanol-phosphate buffer partition coefficient, log P of the compound at pH 7.4 after 30 mins by shake flask method; assay type: physicochemical
Method in brief: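 Shake-flask partition between n-octanol and 50 mM phosphate buffer, pH 7.4. P calculated and expressed as logP.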

Staphylococcus aureus [23] = experiment: Bactericidal activity against methicillin-resistant Staphylococcus aureus NCTC 13616 after 24 hrs; assay type: functional; details: NCTC 13616, 24 h, read-out: MBC99.9
Method in brief: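 MBC determined by a standard MBC protocol run alongside the MIC determination. Gentamycin sulfate and ampicillin served as reference drugs.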

Compound	IC50 (HeLa [1])	MIC (Proteus vulgaris [2])	growth inhibition (GI) (Bacillus spizizenii [3])	MBC (Bacillus cereus [4])	zone of inhibition at 100 µg/mL (Proteus vulgaris [5])	MIC (Klebsiella pneumoniae [7])	growth inhibition (GI) (Bacillus cereus [8])	MIC (Bacillus spizizenii [9])	Ki (Cytochrome P450 2A6)	MIC (Escherichia coli [10])	MBC (Klebsiella pneumoniae [11])	MIC (Bacillus cereus [12])	Activity (HeLa [13])	MBC (Bacillus spizizenii [14])	MBC (Escherichia coli [15])	IC50 [16]	IC50 (MCF7)	zone of inhibition at 100 µg/mL (Klebsiella pneumoniae [17])	zone of inhibition at 100 µg/mL (Escherichia coli [18])	MIC (Staphylococcus aureus [19])	also measured
Cc1ccc(-c2nn(-c3nc(-c4cc5cc(Cl)cc(Cl)c5oc4=O)cs3)cc2C=O)cc1	5.75 µM	105 µg/mL (≈ 218 µM)	Active	150 µg/mL (≈ 311 µM)	18 mm	101 µg/mL (≈ 209 µM)	Active	98.2 µg/mL (≈ 204 µM)	0.00257 µM	101 µg/mL (≈ 210 µM)	150 µg/mL (≈ 311 µM)	100 µg/mL (≈ 208 µM)	Active	145 µg/mL (≈ 301 µM)	150 µg/mL (≈ 311 µM)	14.7 µM	14.6 µM	20 mm	18 mm	116 µg/mL (≈ 240 µM)	growth inhibition (GI) (HeLa [6]): Active; growth inhibition (GI) (Staphylococcus aureus [20]): Active; MBC (Proteus vulgaris [21]): 210 µg/mL (≈ 435 µM); logD at 0.5 h [22]: 3.6; MBC (Staphylococcus aureus [23]): 230 µg/mL (≈ 477 µM)
Cc1ccc(-c2nn(-c3nc(-c4cc5cc(Br)cc(Br)c5oc4=O)cs3)cc2C=O)cc1	6.25 µM	101 µg/mL (≈ 176 µM)	Active	110 µg/mL (≈ 193 µM)	20 mm	79.1 µg/mL (≈ 138 µM)	Active	92.4 µg/mL (≈ 162 µM)	0.00173 µM	86.5 µg/mL (≈ 151 µM)	115 µg/mL (≈ 201 µM)	72.8 µg/mL (≈ 127 µM)	Active	150 µg/mL (≈ 263 µM)	130 µg/mL (≈ 228 µM)	10.8 µM	24.5 µM	24 mm	22 mm	106 µg/mL (≈ 185 µM)	growth inhibition (GI) (Staphylococcus aureus [20]): Active; MBC (Proteus vulgaris [21]): 150 µg/mL (≈ 263 µM); logD at 0.5 h [22]: 3.34; MBC (Staphylococcus aureus [23]): 175 µg/mL (≈ 306 µM)
